Assay outcomes deposited in PubChem by several laboratories.
Only some compounds are listed: those with a hit (about 9.4% of all), similar ones and a draw of the others.
CSC inhib = cancer stem cell inhibition; cancer stem cell-like cells viability, luminescence; inhibition, % at 7.5 µM; actives 1.1% (n = 300,000); in the data active = inhibition above about 75%; tested in HMLE shEcad cells
T cruzi repl = T. cruzi replication inhibition; T. cruzi beta-gal in NIH3T3, luminescence, 90 h; inhibition, % (test concentration not listed); actives 1.4% (n = 300,000); AID 1885;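 active = mean inhibition across valid replicates above about 55%, limit read from the data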;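 also: signal also drops with host cell toxicity which is not excluded here; 0% = plate median of DMSO wells and 100% = zero luminescence signal; higher percent means less beta-gal luminescence so fewer parasites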
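Read-out: Parasite load inhibition, % | Test system: Mouse NIH/3T3 fibroblasts infected with β-gal-expressing T. cruzi Tulahuen C4 | Amount: 5,000 cells/well | Medium: DMEM, 2% fetal bovine serum | Signal: GalScreen β-gal luminescence, detergent lysis, 60 min | Timing: 3 h attach, ≥90 h co-culture | Also added: Tulahuen C4 trypomastigotes, 5000/well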
SKKanGAS inh = SKKanGAS growth inhibition; AID 1662; actives 1.3% (n = 300,000); S. pyogenes SKKanGAS, kanamycin growth, BacTiter-Glo, 6 h; inhibition, % at 7.5 µM;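 active = mean replicate score, as percent of positive control median, at least 50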;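 also: strain carries kanamycin resistance gene driven by streptokinase promoter and grows in 40 µg/ml kanamycin; loss of luminescence reflects streptokinase promoter inhibition or plain growth inhibition; 0% = median of DMSO wells and 100% = positive control at its reference dose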
Lmaj promast = Leishmania major promastigote growth inhibition. Leishmania major promastigotes, resazurin fluorescence viability. inhibition, % at 10 µM. actives 9% (n = 200,000); in the data active = inhibition above about 50%;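 also: promastigotes grown with compound for 44 hours at 28 °C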
Beta apoptosis = blocks beta cell apoptosis. INS-1E cytokine-induced death, ATP luminescence, 48 h; percent of positive-control rescue, neutral wells zero. protection from apoptosis, % (test concentration not listed). actives 0.8% (n = 300,000);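 active = Every replicate reaches about 75%, or at least half do and their mean reaches it too, limit read from the data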;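 also: 0% = cytokine-treated negative control wells and 100% = positive control rescue; higher means more ATP so stronger rescue from cytokine killing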
Mdm2-MdmX inh = inhibitors of human Mdm2/MdmX interaction | O15151+Q00987 | SaOS-2 split-luciferase Mdm2/MdmX complementation, luminescence | inhibition, % at 8 µM | actives 3% (n = 330,000);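 active = inhibition of at least 50% at 8 µM in the primary screen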
Target sequence (O15151 whole entry, looked up): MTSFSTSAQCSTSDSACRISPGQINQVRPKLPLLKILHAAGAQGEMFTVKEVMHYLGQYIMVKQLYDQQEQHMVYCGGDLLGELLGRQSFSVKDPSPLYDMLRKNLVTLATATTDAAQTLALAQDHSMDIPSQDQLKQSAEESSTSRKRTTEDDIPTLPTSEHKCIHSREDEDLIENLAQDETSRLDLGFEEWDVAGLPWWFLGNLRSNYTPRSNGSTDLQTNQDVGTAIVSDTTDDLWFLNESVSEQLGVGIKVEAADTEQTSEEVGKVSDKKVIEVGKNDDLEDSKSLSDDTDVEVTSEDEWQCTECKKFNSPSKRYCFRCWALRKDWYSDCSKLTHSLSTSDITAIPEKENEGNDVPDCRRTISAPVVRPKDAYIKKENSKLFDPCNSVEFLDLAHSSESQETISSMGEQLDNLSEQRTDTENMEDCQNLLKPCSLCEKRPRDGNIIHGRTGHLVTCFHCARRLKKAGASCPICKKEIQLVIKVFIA
Target sequence (Q00987 whole entry, looked up): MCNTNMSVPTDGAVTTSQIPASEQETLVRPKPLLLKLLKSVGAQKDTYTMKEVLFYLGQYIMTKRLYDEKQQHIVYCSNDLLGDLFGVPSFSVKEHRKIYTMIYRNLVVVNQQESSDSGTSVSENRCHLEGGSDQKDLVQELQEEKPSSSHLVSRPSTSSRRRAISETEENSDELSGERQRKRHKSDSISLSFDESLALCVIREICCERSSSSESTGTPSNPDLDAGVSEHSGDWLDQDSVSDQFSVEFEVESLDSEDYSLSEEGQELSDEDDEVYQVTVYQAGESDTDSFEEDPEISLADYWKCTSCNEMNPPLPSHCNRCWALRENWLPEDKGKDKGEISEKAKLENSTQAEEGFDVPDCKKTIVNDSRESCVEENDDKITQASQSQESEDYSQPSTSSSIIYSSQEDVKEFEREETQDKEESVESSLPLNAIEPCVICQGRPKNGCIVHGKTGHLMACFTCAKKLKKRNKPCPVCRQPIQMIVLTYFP
Mdm2-MdmX conf = human Mdm2/MdmX binding inhibition, confirmed. shares compounds with Mdm2-MdmX inh. luminescent assay. inhibition, % at 8 µM. actives 55% (n = 10,000); in the data active = inhibition above about 40%
Full FLuc ctr = inhibits full-length luciferase, flagging false Mdm2/MdmX hits. shares compounds with Mdm2-MdmX inh. SaOS-2 full-length luciferase counterscreen, luminescence. inhibition, % at 8 µM. actives 77% (n = 6,200). AID 504607;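 active = mean inhibition at 8 µM reaching about 37%, which flags the compound as non-specific, limit read from the data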;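 also: p53-null SaOS-2 cells with luciferase driven by a doxycycline-inducible promoter; compound on cells about two nights before reading with doxycycline added after day one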
* = called active by the depositor; ? = inconclusive; / = not tested or not shown.

SMILES | CSC inhib | T cruzi repl | SKKanGAS inh | Lmaj promast | Beta apoptosis | Mdm2-MdmX inh | Mdm2-MdmX conf | others
CN(CC(=O)Nc1cccc(F)c1)C(=O)c1ccc(NC2CC2)c([N+](=O)[O-])c1 | -1.4 | -6.2 | -9.8 | / | / | 15.8 | /
COC(=O)c1c(C)n(-c2ccc(OC)cc2)c2ccc(O)cc12 | / | 15.1 | 26.2 | 22.3 | 1.0 | 66.5* | 63.5* | Full FLuc ctr=20.4
CCN(CC)CCN1c2ccccc2Sc2ccccc21 | 7.0 | 17.9 | -5.2 | / | 1.4 | 19.1 | /
CCCCCn1c(N)c(-c2nc3ccccc3s2)c2c([N+](=O)[O-])nn(C)c(=O)c21 | 34.9 | 59.2* | 41.4 | 27.6 | -3.0 | 87.4* | 2.5
COc1ccc2[nH]c(C(=O)N/N=C/c3ccc(OC)c(O)c3)cc2c1 | 47.8 | -3.9 | -9.2 | / | 37.8 | 56.4* | 53.0* | Full FLuc ctr=67.4*
CC(C)C[C@H]1COCCS(=O)(=O)N1Cc1cccc(F)c1 | -3.0 | 11.1 | -1.6 | / | 1.8 | 4.8 | /
CCn1c(N2CCN(C(=S)Nc3ccc(OC)cc3)CC2)nc2ccccc21 | 6.3 | 8.1 | -3.9 | -2.2 | 2.1 | 4.2 | /
CN(C)S(=O)(=O)c1cccc(NC(=O)CN(CCO)CC(=O)Nc2cccc(S(=O)(=O)N(C)C)c2)c1 | -13.3 | -7.1 | 0.9 | / | -5.0 | 19.4 | /
Cc1cc(S(=O)(=O)NCC(c2ccc(F)cc2)N2CCN(C)CC2)ccc1F (stereo not given) | 3.5 | 41.4 | 2.3 | / | -0.5 | -6.7 | /
Cc1c(C(=O)Nc2nonc2-c2ccc(F)cc2)oc2ccc(F)cc12 | ? | -18.9 | 57.1* | / | -1.5 | 85.8* | 76.5* | Full FLuc ctr=52.0*
C/C(=N/NC(=O)c1ccccn1)c1c[nH]c2ccccc12 | 3.5 | 8.9 | -1.3 | / | 1.6 | -68.3 | /
O=C(CNc1ccccc1)N/N=C/c1c(O)ccc2ccccc12 | 57.3 | 10.7 | 101.4* | / | 83.5* | 83.6* | 79.2* | Full FLuc ctr=26.6
CCOC(=O)c1c(N)sc(C(=O)Nc2ccccc2F)c1C | -0.7 | 11.2 | 4.9 | 23.9 | 7.9 | -170.1 | /
O=C(CSc1nnc(NC2CCCCC2)s1)N1CCOCC1 | -4.8 | / | / | / | -4.0 | -6.9 | /
CCCCNc1c2c3c(cccc3n(C)c1=O)C(=O)c1ccccc1-2 | 62.8 | 45.2 | 53.6* | 6.1 | 9.5 | 51.1* | 32.5
COc1ccc(C(NC(=O)CC(C)C)NC(=O)CC(C)C)cc1OC | -2.0 | -4.2 | 4.8 | -5.7 | -0.4 | -3.0 | /
C/C(=N\NC(=O)c1cc(-c2ccccc2C)nc2ccccc12)c1cccnc1 | 0.4 | 18.3 | 12.6 | / | 35.8 | 12.8 | /
O=C(NCCS(=O)(=O)N1CCN(c2ccccc2)CC1)C1CCCC1 | / | -6.3 | -4.3 | / | -2.1 | 14.3 | /
CCCCCc1cc(=O)oc2c(C(CCN(CC)CC)c3ccc(OC)cc3)c(OC)cc(OC)c12 (stereo not given) | 12.6 | 47.3 | 9.6 | / | 97.6* | 99.8* | 33.8 | Full FLuc ctr=51.3*
c1ccc(N2CCN(c3nc(-c4ccccn4)nc4ccccc34)CC2)cc1 | -3.9 | 48.9 | 100.0* | 100.2* | 92.7* | 58.5* | 31.1
CCN(C(=O)CSc1ncccc1C(=O)OC(C)C)c1cccc(C)c1 | 1.0 | 21.9 | 7.7 | 7.7 | 3.2 | 1.2 | /
CCN1CCN(CCCNC(=O)c2ccc(/C=C3/Oc4ccccc4N(Cc4cccc(C)c4)C3=O)cc2)CC1 | -3.6 | 47.6 | 12.3 | / | 27.0 | 100.4* | 32.8
O=C(Cc1ccc(-n2cccc2)cc1)NCc1cccs1 | 52.6 | -6.9 | -1.7 | -1.7 | 1.8 | 54.7* | 46.5* | Full FLuc ctr=67.3*
Cc1ccc2nc(/C(C#N)=C\c3ccc(Oc4ccc(C(F)(F)F)cc4[N+](=O)[O-])cc3)[nH]c2c1 | -17.2 | 49.8 | 35.1 | 29.9 | 3.8 | 60.7* | 43.9* | Full FLuc ctr=75.2*
c1ccc(-c2csc(Nc3cccnc3)n2)cc1 | -11.2 | 19.2 | -0.4 | 15.6 | -2.6 | -84.2 | /
SMILES | CSC inhib | T cruzi repl | SKKanGAS inh | Lmaj promast | Beta apoptosis | Mdm2-MdmX inh | Mdm2-MdmX conf | others
CCOC(=O)c1c([N+](=O)[O-])c(C)[nH]c(=O)c1C#N | -5.1 | 1.9 | -1.5 | / | -0.4 | 12.5 | /
Cc1cc(C)cc(NC(=S)NC2CC3CCCC(C2)N3CC(C)C)c1 (stereo not given) | -2.6 | -15.9 | 16.3 | 36.5 | -3.3 | -1.9 | /
NC(=O)c1ccc(Oc2ccc(C(N)=O)cc2)cc1 | -3.1 | -9.9 | -13.0 | / | -3.4 | 10.6 | /
Cc1cccc(Nc2ccc(NCc3ccccc3)nn2)c1 | -4.8 | 12.2 | -9.6 | 2.9 | -2.5 | -38.0 | /
COc1ccc(S(=O)(=O)N2c3ccc(F)cc3CCC2C)cc1 (stereo not given) | 63.1 | -3.0 | 9.1 | / | / | 59.1* | 63.3* | Full FLuc ctr=97.1*
CCOC(=O)c1sc(-c2ccc(Br)cc2)cc1N | 10.6 | -1.4 | -0.1 | 9.2 | -9.7 | -192.4 | /
Cc1nc2ccccc2n(CC(=O)Nc2cc(Cl)cc(Cl)c2)c1=O | -12.9 | 36.7 | 10.4 | -3.0 | 1.5 | 0.6 | /
CCC(=O)c1ccc(N2CCN(C(=O)c3cccs3)CC2)c(F)c1 | -11.9 | 0.9 | 2.8 | / | -17.5 | -15.3 | /
Cc1ccccc1CN(CC1CCC(C(=O)O)CC1)C(=S)Nc1ccccc1F (stereo not given) | / | -1.3 | 1.9 | -3.3 | -4.4 | 19.0 | /
Nc1nonc1-n1nnc(C(=O)N/N=C/c2cc(Br)ccc2O)c1CNc1ccccc1 | 97.3* | 59.0* | 108.2* | / | 96.5* | 69.0* | 65.6* | Full FLuc ctr=30.5
O=c1cc(-c2c(F)c(F)c(F)c(F)c2F)oc2ccccc12 | 27.1 | -11.4 | 6.6 | 15.7 | 4.5 | 96.1* | 10.3
O=C(N/N=C/c1ccc(-c2ccc(S(=O)(=O)Nc3ncccn3)cc2)o1)c1cc2ccccc2cc1O | -4.6 | -13.6 | 8.8 | 73.3* | 0.1 | 54.5* | 36.2
COc1ccc(-c2cc(C(=O)Nc3cc(C)nn3-c3ccccc3)no2)cc1 | -3.7 | -11.1 | 7.9 | -1.5 | -2.6 | 5.4 | /
CCOC(=O)c1c(NC(=O)CSc2nnnn2-c2ccccc2)sc2c1CC(C)(C)NC2(C)C | 39.4 | 73.5* | 3.2 | / | -0.8 | 55.3* | 20.1
C/C(=N/NC(=O)CN1CCN(S(=O)(=O)c2ccc(Br)cc2)CC1)c1cccnc1 | -3.5 | -5.6 | 2.6 | 10.9 | -4.3 | -25.3 | /
Cc1c(C2(O)CCCCC2)[nH]c2ccc(C(F)(F)F)cc12 | 81.1* | / | / | / | 5.5 | 65.9* | 30.9 | Full FLuc ctr=61.6*
COC(=O)c1cc(Cl)c(NC(=O)/C=C/c2ccc(OC)c(OC)c2)cc1OC | 2.6 | / | 29.1 | 8.5 | -0.1 | 18.6 | /
O=C1C(=O)c2ccccc2C(O)=C1C1CCC(c2ccc(Cl)cc2)CC1 (stereo not given) | 45.0 | / | / | / | 12.3 | 89.9* | 27.2
COCCNC(=O)c1cc2c(=O)n3cccc(C)c3nc2n(Cc2ccncc2)c1=N | -10.3 | -14.0 | -0.7 | 26.9 | 0.4 | 16.6 | /
O=C(Nc1cc(C(F)(F)F)cc(C(F)(F)F)c1)Nc1cnn(-c2ccc([N+](=O)[O-])cc2)c1C(F)(F)F | 101.9* | -6.6 | 32.5 | / | 115.7* | 100.3* | 93.3* | Full FLuc ctr=60.0*
C/C(=N\NC(=O)c1nnn(-c2nonc2N)c1CSc1ccccc1)c1ccc2c(c1)OCO2 | / | 0.8 | 0.3 | / | -2.8 | 54.0* | 17.4
C=CCNCC(=O)N1N=C(c2ccc3ccccc3c2)CC1c1ccc(OC)cc1 (stereo not given) | 23.7 | 46.4 | -6.2 | 41.4 | 8.5 | 43.2 | /
CC(C)(C)C(=O)NC(=S)NNC(=O)c1ccc(-c2ccccc2)cc1 | 90.9* | 43.1 | 91.0* | 96.6* | 76.0* | 57.3* | 45.6* | Full FLuc ctr=28.9
